Source: ChEMBL document CHEMBL3351579, “Structural optimization of a retrograde trafficking inhibitor that protects cells from infections by human polyoma- and papillomaviruses” (Bioorg Med Chem, 2014)
Calls of active or inactive are those of the source. The calls are words filed in the database; no cut-off is given here.

Experiments:
JC polyomavirus [1] = test: Antiviral activity against JC polyomavirus Mad1-SVEdelta infected in SVG-A cells assessed as viral infectivity level pre-incubated for 0.5 hrs with 25 uM compound before viral infection for 72 hrs by flow cytometry relative to DMSO control; format: functional
[2] = system: Human papillomavirus type 16; test: Antiviral activity against HPV16 pseudovirus expressing HcRed reporter infected in HeLa-M cells assessed as reduction in viral infectivity pre-incubated for 0.5 hrs with compound before viral infection for 72 hrs by flow cytometry; format: functional, organism-based; conditions: Human papillomavirus 16, HeLaM
Summary of the method: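 HeLa M cells in DMEM with 10% FBS and 10 mM Hepes pH 7.5, pretreated with compound from 1:2 serial dilutions of a 2500x DMSO stock, final DMSO 0.04%. Challenged with HcRed-reporter HPV16 pseudovirus. Cells fixed in 4% PFA and HcRed-positive cells scored by flow cytometry. IC50 from three independent experiments.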

[3] = system: Human papillomavirus type 16; test: (§1) Inhibition of retrograde transport of HPV16 pseudovirus expressing HcRed reporter infected in SVG-A cells assessed as reduction in co-localization of viral capsid protein L1 and golgi protein TGN46 pre-incubated for 0.5 hrs with compound before viral infection for 1 hr followed by incubation with compound at 0.1 mM for 16 hrs by proximity ligation assay; format: functional, organism-based; conditions: Human papillomavirus 16
JC polyomavirus [4] = test: Antiviral activity against JC polyomavirus Mad1-SVEdelta infected in SVG-A cells assessed as reduction in viral infectivity pre-incubated for 0.5 hrs with compound before viral infection for 72 hrs by flow cytometry; format: functional, cell-based
Summary of the method: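 JCPyV infection of SVG-A cells (1 × 10^5 per well, seeded overnight at 37°C) after 0.5 h pretreatment with compound from 1:2 serial dilutions of a 2500x DMSO stock, final DMSO 0.04%. Virus at MOI 0.25 with compound present for 72 h. Cells fixed in 4% PFA and permeabilized in 1% Triton X-100. Stained with Alexa Fluor-labeled anti-VP1 antibody, infected cells scored by flow cytometry. IC50 from three independent experiments.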

JC polyomavirus [5] = test: as §1, with “JC polyomavirus Mad1-SVEdelta” for “HPV16 pseudovirus expressing HcRed reporter”, “VP1” for “L1”, “ER” for “golgi”, “PDI” for “TGN46”, “8” for “16”; format: functional, cell-based
Summary of the method: (§2)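 SVG-A cells in MEM with 10% FBS were pretreated 0.5 h, then given JCPyV Mad1-SVEΔ at MOI 100 for 1 h at 37°C. After washing, compound (0.05 or 0.1 mM) or vehicle was re-added for 8 h at 37°C. Cells were fixed (4% PFA), permeabilised (0.5% Triton, 0.5 h) and blocked (5% donkey serum), then stained overnight at 4°C with rabbit anti-VP1 (1:1,000) plus mouse anti-PDI (1:100). Read-out: proximity ligation, confocal maximal z-projections.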

JC polyomavirus [6] = test: as §1, with “JC polyomavirus Mad1-SVEdelta” for “HPV16 pseudovirus expressing HcRed reporter”, “VP1” for “L1”, “ER” for “golgi”, “PDI” for “TGN46”, “0.05” for “0.1”, “8” for “16”; format: functional, cell-based; summary of the method: as §2
[7] = system: Human papillomavirus type 16; test: as §1, with “0.05” for “0.1”; format: functional, organism-based; conditions: Human papillomavirus 16
JC polyomavirus [8] = test: Potency index, ratio of IC50 for Retro-2(cycl) to IC50 for test compound against JC polyomavirus Mad1-SVEdelta infected in SVG-A cells assessed as reduction in viral infectivity pre-incubated for 0.5 hrs with compound before viral infection for 72 hrs by flow cytometry; format: functional

Row | Compound | Activity (JC polyomavirus [1]) | further results
1 | CCCCNc1ccc2c(c1)C(=O)N(Cc1ccc(F)cc1)C(c1ccc(CC)s1)N2 (configuration not stated) | 71% | 
2 | CCc1ccc(-c2nc3ccccc3c(=O)n2Cc2ccc(F)cc2)s1 | 63.3% | 
3 | CCc1ccc(C2N(Cc3ccc(F)cc3)C(=O)c3ccccc3N2C)s1 (configuration not stated) | 60% | 
4 | CCc1ccc(C2Nc3ccccc3C(=O)N2[C@@H](C)c2ccccc2)s1 (mixture of isomers) | 32.4% | 
5 | CCc1ccc(C2Nc3ccccc3C(=O)N2[C@H](C)c2ccccc2)s1 (mixture of isomers) | 52.7% | 
6 | Cc1ccc(C2Nc3ccccc3C(=O)N2c2ccccc2)s1 (racemic) | 57.5% | IC50 [2]: 160 µM; inhibition [3]: Active; IC50 (JC polyomavirus [4]): 54 µM; inhibition (JC polyomavirus [5]): Active
7 | O=C1c2ccccc2NC(c2cccs2)N1c1ccccc1 (racemic) | 81.1% | 
8 | Cc1ccsc1C1Nc2ccccc2C(=O)N1c1ccccc1 (racemic) | 76.4% | 
9 | Cc1csc(C2Nc3ccccc3C(=O)N2c2ccccc2)c1 (racemic) | 55.6% | 
10 | CCc1ccc(C2Nc3ccccc3C(=O)N2c2ccccc2)s1 (racemic) | 47.8% | 
11 | O=C1c2ccccc2NC(c2ccc[nH]2)N1c1ccccc1 (racemic) | 92.4% | 
12 | O=C1c2ccccc2NC(c2ccco2)N1c1ccccc1 (racemic) | 69.9% | 
13 | Cc1ccc(C2Nc3ccccc3C(=O)N2c2ccccc2)o1 (racemic) | 64.4% | 
14 | O=C1c2ccccc2NC(c2cc3ccccc3s2)N1c1ccccc1 (racemic) | 95.3% | 
15 | CCc1ccc(C2NC(=O)c3ccccc3N2)s1 (racemic) | 41.4% | 
16 | CCCN1C(=O)c2ccccc2NC1c1ccc(CC)s1 (racemic) | 76.4% | 
17 | CCc1ccc(C2Nc3ccccc3C(=O)N2C(C)C)s1 (racemic) | 69.9% | 
18 | CCCCN1C(=O)c2ccccc2NC1c1ccc(CC)s1 (racemic) | 42.4% | 
19 | CCc1ccc(C2Nc3ccccc3C(=O)N2C2CCCCC2)s1 (racemic) | 45.7% | 

Row | Compound | Activity (JC polyomavirus [1]) | further results
20 | CCc1ccc(C2Nc3ccccc3C(=O)N2Cc2ccccc2)s1 (racemic) | 13.3% | 
21 | CCc1ccc(C2Nc3ccccc3C(=O)N2CCc2ccccc2)s1 (racemic) | 50.4% | 
22 | CCc1ccc(C2Nc3ccccc3C(=O)N2Cc2cccc3ccccc23)s1 (racemic) | 14.5% | 
23 | CCc1ccc(C2Nc3ccccc3C(=O)N2Cc2ccc(OC)cc2)s1 (racemic) | 21.2% | 
24 | CCc1ccc(C2Nc3ccccc3C(=O)N2Cc2cccc(OC)c2)s1 (racemic) | 27.5% | 
25 | CCc1ccc(C2Nc3ccccc3C(=O)N2Cc2ccccc2OC)s1 (racemic) | 13.7% | 
26 | CCc1ccc(C2Nc3ccccc3C(=O)N2Cc2ccc(OC)cc2OC)s1 (racemic) | 16.4% | 
27 | CCc1ccc(C2Nc3ccccc3C(=O)N2Cc2ccc(F)cc2)s1 (racemic) | 7.62% | 
28 | CCc1ccc(C2Nc3ccccc3C(=O)N2Cc2cccc(F)c2)s1 (racemic) | 14% | 
29 | CCc1ccc(C2Nc3ccccc3C(=O)N2Cc2ccc([N+](=O)[O-])cc2)s1 (racemic) | 30.6% | 
30 | CCc1ccc(C2Nc3ccccc3C(=O)N2Cc2cccc([N+](=O)[O-])c2)s1 (racemic) | 44.5% | 
31 | CCc1ccc(C2Nc3cccc(C)c3C(=O)N2Cc2ccc(F)cc2)s1 (racemic) | 10.2% | 
32 | CCc1ccc(C2Nc3ccc(C)cc3C(=O)N2Cc2ccc(F)cc2)s1 (racemic) | 8.34% | 
33 | CCc1ccc(C2Nc3cc(C)ccc3C(=O)N2Cc2ccc(F)cc2)s1 (racemic) | 67.1% | 
34 | CCc1ccc(C2Nc3c(C)cccc3C(=O)N2Cc2ccc(F)cc2)s1 (racemic) | 44.5% | 
35 | CCc1ccc(C2Nc3ccc(Cl)cc3C(=O)N2Cc2ccc(F)cc2)s1 (racemic) | 13.7% | 
36 | CCc1ccc(C2Nc3cc(Cl)ccc3C(=O)N2Cc2ccc(F)cc2)s1 (racemic) | 21.3% | 
37 | CCc1ccc(C2Nc3ccc(F)cc3C(=O)N2Cc2ccc(F)cc2)s1 (racemic) | 4.45% | IC50 [2]: 24 µM; inhibition (JC polyomavirus [6]): Active; inhibition [7]: Active; IC50 (JC polyomavirus [4]): 8.1 µM; Ratio IC50 (JC polyomavirus [8]): 6.7
38 | CCc1ccc(C2Nc3cc(F)ccc3C(=O)N2Cc2ccc(F)cc2)s1 (racemic) | 8.82% | 
